For 4 molecules, IC50, Activity and Kd results are on record in ChEMBL document CHEMBL1150247, “Structural determinants for affinity enhancement of a dual antagonist peptide entry inhibitor of human immunodeficiency virus type-1” (J Med Chem, 2008).

Each structure is given as a SMILES string. Activity calls are given as the source filed them. No cut-off for these calls is given here.

Series [1] can be described thus: Inhibition of HIV1 YU2 gp120 binding to immobilized CD4 by surface plasmon resonance method. More on the design: species or system Human immunodeficiency virus 1.
Series [2] relates to Human immunodeficiency virus 1. The experiment in a line: Antiviral activity against HIV1 BaL in CCR5 expressing P4 cells after 2 hrs. The note with it: Human immunodeficiency virus 1, BaL, P4, 2 h. The format is functional, organism-based. Put shortly: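 P4-CCR5 cells (DMEM, 10% FBS, puromycin) seeded 1.2×10^4/well ~18 h ahead; exposed 2 h to HIV-1 BaL plus peptide, washed, cultured 46 more h; infection read by β-galactosidase reporter assay. Infectivity relative to mock-treated infected cells; IC50 from sigmoidal dose-response fit; two independent experiments combined.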

The nature of series [3]: Cytotoxicity against CCR5 expressing human P4 cells after 2 hrs by MTT assay. The series is classed as cell-based. The settings on record: p4, 2 h. Put shortly: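 P4-CCR5 cells seeded 4×10^4/well ~18 h ahead, exposed 2 h to varying peptide concentrations, washed, then viability by MTT; triplicate in two independent assays.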
The nature of series [4]: Binding affinity to immobilized HIV1 YU2 gp120 by surface plasmon resonance method. More on the design: species or system Human immunodeficiency virus 1. Put shortly: (§1)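 YU2 gp120 (Drosophila S2-expressed, F105-affinity purified) amine-coupled to CM5 chip (~4000 RU); peptides in PBS injected at 15 μL/min, 5 min association, 5 min dissociation. Buffer and anti-IL5Rα 2B6R control-surface responses subtracted; kinetic constants fitted in BIAevaluation.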

Series [5] can be described thus: Binding affinity to HIV1 YU2 gp120 by isothermal titration calorimetric method. More on the design: species or system Human immunodeficiency virus 1.
A short description of series [6]: Inhibition of HIV1 YU2 gp120 binding to immobilized CD4 binding site specific b6 monoclonal antibody by surface plasmon resonance method. More on the design: species or system Human immunodeficiency virus 1.
The nature of series [7]: Inhibition of HIV1 YU2 gp120 binding to immobilized CD4 binding site specific immunoglobulin G b12 monoclonal antibody by surface plasmon resonance method. More on the design: species or system Human immunodeficiency virus 1.
Series [8] can be described thus: Inhibition of HIV1 YU2 gp120 binding to immobilized CD4 binding site specific F105 monoclonal antibody by surface plasmon resonance method. More on the design: species or system Human immunodeficiency virus 1.
Series [9] in a line: Inhibition of HIV1 YU2 gp120 binding to immobilized CD4 induced 17b monoclonal antibody by surface plasmon resonance method. More on the design: species or system Human immunodeficiency virus 1.
Series [10] relates to Human immunodeficiency virus 1. The experiment in a line: Binding affinity to immobilized HIV1 YU2 gp120 upto 1 mM by surface plasmon resonance method. Put shortly:
as §1

As to `CC[C@H](C)[C@H](NC(=O)[C@@H](N)CCCNC(=N)N)C(=O)N[C@@H](CC(N)=O)C(=O)N[C@@H](CC(N)=O)C(=O)N[C@H](C(=O)N1C[C@@H](n2cc(-c3ccccc3)nn2)C[C@H]1C(=O)N[C@@H](Cc1c[nH]c2ccccc12)C(=O)N[C@@H](CO)C(=O)N[C@@H](CCC(=O)O)C(=O)N[C@@H](C)C(=O)N[C@@H](CCSC)C(=O)N[C@@H](CCSC)C(=O)O)[C@@H](C)CC`, the IC50 in [1] turned out to be 154 nM; in series [2], 1400 nM; in series [6] it was 106 nM; in series [7] it was 162 nM; in series [8], 109 nM; in series [9], 172 nM. In series [3], the Activity entry is “Non-toxic”. The Kd in series [4] came out at 23 nM; in series [5], 33 nM.

Regarding `CC[C@H](C)[C@H](NC(=O)[C@@H](N)CCCNC(=N)N)C(=O)N[C@@H](CC(N)=O)C(=O)N[C@@H](CC(N)=O)C(=O)N[C@H](C(=O)N1C[C@@H](n2cc(C3(N)CCCCC3)nn2)C[C@H]1C(=O)N[C@@H](Cc1c[nH]c2ccccc12)C(=O)N[C@@H](CO)C(=O)N[C@@H](CCC(=O)O)C(=O)N[C@@H](C)C(=O)N[C@@H](CCSC)C(=O)N[C@@H](CCSC)C(=O)O)[C@@H](C)CC`, the result in series [10] was inactive.

Turning to `CC[C@H](C)[C@H](NC(=O)[C@@H](N)CCCNC(=N)N)C(=O)N[C@@H](CC(N)=O)C(=O)N[C@@H](CC(N)=O)C(=O)N[C@H](C(=O)N1CCC[C@H]1C(=O)N[C@@H](Cc1c[nH]c2ccccc12)C(=O)N[C@@H](CO)C(=O)N[C@@H](CCC(=O)O)C(=O)N[C@@H](C)C(=O)N[C@@H](CCSC)C(=O)N[C@@H](CCSC)C(=O)O)[C@@H](C)CC` [RINNIPWSEAMM], the IC50 in [1] turned out to be 5400 nM; in series [2] it was 48000 nM; in series [6], 10000 nM; in series [7] it was 8800 nM; in series [8] it was 6400 nM; in series [9], 7200 nM. In [3], the Activity result is “Non-toxic”. In addition, the Kd in [4] is 5000 nM; in [5], 2600 nM.

Turning to `CC[C@H](C)[C@H](NC(=O)[C@@H](N)CCCNC(=N)N)C(=O)N[C@@H](CC(N)=O)C(=O)N[C@@H](CC(N)=O)C(=O)N[C@H](C(=O)N1C[C@@H](n2cc(-c3ccc(C)cc3)nn2)C[C@H]1C(=O)N[C@@H](Cc1c[nH]c2ccccc12)C(=O)N[C@@H](CO)C(=O)N[C@@H](CCC(=O)O)C(=O)N[C@@H](C)C(=O)N[C@@H](CCSC)C(=O)N[C@@H](CCSC)C(=O)O)[C@@H](C)CC`, the IC50 in series [1] stood at 67 nM; in series [2], 156 nM; in series [6], 136 nM; in [7], 117 nM; in [8], 76 nM; in [9] it was 94 nM. For the same molecule, the Activity entry in series [3] is reported as “Non-toxic”. The dissociation constant Kd in [4] is 12 nM.
